Screening results from PubChem.
In the library only some 0.77% were active in any assay of this set; here they are far more common.
Rad51 HR inh = blocks human Rad51 in homologous recombination; Q06609; hit rate 0.085% among 200,000; inhibition, % at 10 µM; hRad51 DNA strand exchange, fluorescence dequenching;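 active = inhibition above 40% at the single screening dose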;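 also: 0% = DMSO control wells and 100% = blanks with heterologous ssDNA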
Target sequence (Q06609 whole entry, looked up): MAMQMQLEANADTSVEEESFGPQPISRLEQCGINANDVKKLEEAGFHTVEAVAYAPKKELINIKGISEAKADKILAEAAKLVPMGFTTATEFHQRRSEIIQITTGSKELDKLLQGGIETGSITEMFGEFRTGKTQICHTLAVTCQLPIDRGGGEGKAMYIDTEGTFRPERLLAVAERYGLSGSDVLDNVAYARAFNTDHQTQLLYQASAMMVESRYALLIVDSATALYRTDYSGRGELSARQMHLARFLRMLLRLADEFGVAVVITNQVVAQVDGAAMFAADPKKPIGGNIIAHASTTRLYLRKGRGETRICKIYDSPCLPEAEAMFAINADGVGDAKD
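material = hRad51 filaments on single-stranded DNA | timing = filaments 15 min 37 °C, then compound 30 min | signal = FRET fluorescence dequenching, excitation 485 nm, emission 520 nm | benchmarks = control wells and blank wells on each plate | evaluation = percent inhibition relative to plate controls and blanks | compound = 10 µM final, single point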
Furin inhibitor = blocks human furin protease activity | P09958 | inhibition, % at 20 µM or 30 µM | AID 463115 | purified furin, fluorogenic substrate cleavage | hit rate 0.061% among 220,000; in the data active = inhibition above about 25%
ABCB1 inh = inhibitors of human ABCB1 transporter, ABCG2 counter-screen; P08183; CCRF-Adr cells, JC-1 efflux, flow cytometry; inhibition, % at 6.6 µM; AID 1326; hit rate 0.067% among 190,000; in the data active = inhibition above about 40%;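 also: 0% = vehicle and 100% = reference inhibitor; higher value means more JC-1 retained so stronger ABCB1 efflux block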
ABCG2 block = inhibitors of human ABCG2 transporter, ABCB1 counter-screen; Q9UNQ0; IgMXP3 cells, JC-1 efflux, flow cytometry; inhibition, % at 6.6 µM; hit rate 0.1% among 190,000; AID 1325;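 active = inhibition above 80%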;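 also: 0% = DMSO and 100% = nicardipine control wells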
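Test system: IgMXP3 cells (ABCG2) mixed with DDAO far-red-labelled CCRF-Adr cells (ABCB1). Reagent: JC-1 transporter substrate. Compound dosing: single test compound dose, 6.6 µM final. Times: 10 min compound exposure, 25 °C. Detection: flow cytometry of retained JC-1 fluorescence. Read-out basis: efflux inhibition in percent versus controls. Controls: nicardipine and DMSO wells.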
Efa HMGR inh = inhibitors of class II HMG-CoA reductase from Enterococcus faecalis; purified E. faecalis HMGR, NADPH absorbance 340 nm kinetic; inhibition, % at 10 µM; hit rate 0.41% among 190,000; AID 1066;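 active = inhibition above a set limit, the median over all tested compounds plus 3 SD, cut at about 9.5% in these data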;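 also: enzyme runs in reverse so mevalonate oxidation gives rising NADPH absorbance; 0% = complete reaction with DMSO and 100% = background rate lacking mevalonate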
PERK inhibitor = blocks human PERK kinase; Q9NZJ5; CHO PERK-DD fusion, SEAP luminescence translation reporter; inhibition, % at 5.6 µM; hit rate 0.17% among 220,000;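 active = inhibition above the mean inhibition of all tested compounds plus 3 SD, set separately per screening campaign, cut at about 2.9% in these data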;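 also: PERK kinase domain activated by AP20187 dimerizer at 100 nM; 0% = DMSO with dimerizer and 100% = rapamycin at 8.4 µM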
* = called active by the depositor.

What do the screens show for `COc1ccc(CCNC(=O)COC(=O)/C=C/c2ccc(OCC#N)c(OC)c2)cc1`?
Rad51 HR inh: 23; Furin inhibitor: -22; ABCB1 inh: -1; ABCG2 block: 6; Efa HMGR inh: -3; PERK inhibitor: 1

How did COc1ccc(Br)cc1S(=O)(=O)Nc1ncccc1C do in these assays?
Rad51 HR inh: 26; Furin inhibitor: -13; ABCB1 inh: 1; ABCG2 block: 1; Efa HMGR inh: -7; PERK inhibitor: 0

What do the screens show for `Cc1ccc(CNC(=O)/C=C/c2ccccc2Cl)cc1`?
Rad51 HR inh: -9; Furin inhibitor: -4; ABCB1 inh: 0; ABCG2 block: 0; Efa HMGR inh: -4; PERK inhibitor: 3.0*

Results for Cc1cc(C)nc(NC(=O)CCC2CCCC2)c1 ?
Rad51 HR inh: 2; Furin inhibitor: -18; ABCB1 inh: 0; ABCG2 block: 7; Efa HMGR inh: 9.9*; PERK inhibitor: 0

Results for Cc1cc(C)c(NC(=O)c2ccc(CNS(=O)(=O)c3cc(C(F)(F)F)ccc3Cl)cc2)c(C)c1 ?
Rad51 HR inh: -8; Furin inhibitor: -18; ABCB1 inh: 1; ABCG2 block: 8; Efa HMGR inh: -3; PERK inhibitor: -2

Results for CC(=O)c1ccc(OC(=O)CCc2nc3ccccc3s2)cc1 ?
Rad51 HR inh: -8; Furin inhibitor: -11; ABCB1 inh: 2; ABCG2 block: 5; Efa HMGR inh: -6; PERK inhibitor: 0

What do the screens show for `COc1ccc(OC)c(NC(=O)c2ccccc2NS(=O)(=O)c2cccc3cccnc23)c1`?
Rad51 HR inh: 56*; Furin inhibitor: -7; ABCB1 inh: 1; ABCG2 block: 1; Efa HMGR inh: -2; PERK inhibitor: 0

What do the screens show for `CCCc1[nH]nc2c1C(CCC)C(C#N)=C(N)O2` (stereo not given)?
Rad51 HR inh: 4; Furin inhibitor: -14; ABCB1 inh: 1; ABCG2 block: 8; Efa HMGR inh: 11*; PERK inhibitor: 1

What do the screens show for `CCOC(=O)c1c(NS(C)(=O)=O)sc2c1CCC(C)C2` (stereo not given)?
Rad51 HR inh: 89*; Furin inhibitor: -6; ABCB1 inh: 0; ABCG2 block: 0; Efa HMGR inh: 0; PERK inhibitor: 0

How did CCCNCc1cc(OC)c(OCc2ccccc2)cc1Br do in these assays?
Furin inhibitor: -10; ABCB1 inh: 0; ABCG2 block: 5; Efa HMGR inh: 19*; PERK inhibitor: 0

What do the screens show for `CCOC(=O)c1ccc(Nc2c(OCC)c(=O)c2=O)cc1`?
Rad51 HR inh: 21; Furin inhibitor: -9; PERK inhibitor: 1

Results for Cc1ccc(CN(C)CC(=O)Nc2ccc3c(c2)CCC3)cc1 ?
Rad51 HR inh: 13; Furin inhibitor: -8; ABCB1 inh: 1; ABCG2 block: 17; Efa HMGR inh: 14*; PERK inhibitor: 0

How did O=Cc1cc(N=Nc2ccccc2Cl)ccc1O do in these assays?
Rad51 HR inh: -33; Furin inhibitor: -1; ABCB1 inh: 0; ABCG2 block: 0; Efa HMGR inh: -4; PERK inhibitor: -1

Results for COc1ccc(/C(C)=N/NC(=O)Cn2nc([N+](=O)[O-])cc2C)cc1 ?
Rad51 HR inh: 11; Furin inhibitor: -5; PERK inhibitor: 0

What do the screens show for `O=C(COC(=O)c1ccc(Cl)c(S(=O)(=O)NCc2ccccc2)c1)NCC1CCCO1` (stereo not given)?
Rad51 HR inh: 1; Furin inhibitor: -17; ABCB1 inh: 0; ABCG2 block: 2; Efa HMGR inh: -2; PERK inhibitor: 0

How did CN1C(=O)c2ccccc2OC1(C)Cc1ccccc1 (stereo not given) do in these assays?
Rad51 HR inh: 14; Furin inhibitor: -17; ABCB1 inh: 0; ABCG2 block: 11; Efa HMGR inh: -9; PERK inhibitor: 0

How did CC(C)CCOc1ccccc1C(N)=O do in these assays?
Rad51 HR inh: -2; Furin inhibitor: -28; ABCB1 inh: 0; ABCG2 block: -1; Efa HMGR inh: 9.7*; PERK inhibitor: 1

How did NC(=O)Cn1c(=O)n(C2CCCCC2)c(=O)c2c3c(sc21)CCCCC3 do in these assays?
Rad51 HR inh: -5; Furin inhibitor: -20; ABCB1 inh: 0; ABCG2 block: 0; Efa HMGR inh: 1; PERK inhibitor: 1

Results for Cc1cc(NC(=O)CSc2nnc(-c3c[nH]c4ccccc34)n2C)no1 ?
Rad51 HR inh: 0; Furin inhibitor: -14; ABCB1 inh: 2; ABCG2 block: 7; Efa HMGR inh: -6; PERK inhibitor: 1
